Bioassay records: PubChem, NMMLSC
An excerpt weighted towards active compounds, which were near 2.3% of everything screened.
Arr AP2 block – human beta-arrestin and AP2 interaction inhibition | inhibition, % at 10 µM | 340,000 tested, 0.31% active | AID 504490 | FITC-arrestin peptide / GST-AP2 beads, flow cytometry; AP2 beta2 appendage carries R879A mutation;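 active = inhibition above a set limit, near 3 SD of compounds lacking own fluorescence, cut at about 54% in these data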;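 also: plate controls were DMSO wells for no effect and 5 µM unlabelled arrestin peptide for full effect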
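System: GST-tagged AP2 beta2-adaptin appendage (R879A) on 4 µm glutathione beads / Reagent: FITC-arrestin peptide, 50 nM / Detection: HyperCyt-sampled flow cytometry, FL1 channel, ex 488/em 535 nm / Timing: 12 min plus 1 h, RT / Buffer or medium: PBS plus Tween 20 (0.05%) and BSA (0.1%)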
MEKK3 PB1 HTS – modulators (inhibitors or enhancers) of MEK5 binding to human MEKK3 PB1 domain. AID 1529. bead-based flow cytometry, Alexa488-MEK5 binding to MEKK3; actives lie on both sides; 0 = blocked by unlabeled MEK5, 100 = vehicle. 290,000 tested, 1.4% active. binding response (% of control), % at 10 µM. Q99759;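 active = binding response more than 3 SD above or below the average of its plate-row segment, actives on both sides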;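 also: Alexa488 bead fluorescence after subtracting the streptavidin-only scavenger bead signal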
Target sequence (Q99759 whole entry, looked up, the tested form may be a part): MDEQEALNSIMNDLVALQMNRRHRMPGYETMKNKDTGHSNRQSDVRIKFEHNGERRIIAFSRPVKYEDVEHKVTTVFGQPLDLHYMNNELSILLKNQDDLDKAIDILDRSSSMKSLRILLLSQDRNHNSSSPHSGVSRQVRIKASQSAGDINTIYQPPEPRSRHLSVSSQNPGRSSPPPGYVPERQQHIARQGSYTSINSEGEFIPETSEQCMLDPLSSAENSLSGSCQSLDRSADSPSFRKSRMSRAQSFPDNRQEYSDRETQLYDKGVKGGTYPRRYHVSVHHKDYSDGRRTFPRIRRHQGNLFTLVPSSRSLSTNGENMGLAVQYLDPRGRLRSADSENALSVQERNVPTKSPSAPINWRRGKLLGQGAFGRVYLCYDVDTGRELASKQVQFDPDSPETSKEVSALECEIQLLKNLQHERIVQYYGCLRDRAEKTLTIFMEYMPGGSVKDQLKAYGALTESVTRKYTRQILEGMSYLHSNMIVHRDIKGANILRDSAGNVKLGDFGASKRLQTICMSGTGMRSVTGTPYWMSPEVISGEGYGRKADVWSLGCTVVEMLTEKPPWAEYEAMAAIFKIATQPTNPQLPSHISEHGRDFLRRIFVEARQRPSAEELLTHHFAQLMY
MEKK2wt PB1 HTS – raises or lowers MEK5 binding to wildtype human MEKK2 PB1 domain | bead flow cytometry, Alexa488-MEK5 binding to MEKK2 WT; actives lie on both sides | binding response (% of control), % at 10 µM | 290,000 tested, 1.1% active | AID 1531 | Q9Y2U5; in the data active = binding response below about 67% or above about 130%
MEKK2mut PB1 HTS – signal of MEK5 binding to mutant human MEKK2 PB1 domain; percent response, % at 10 µM; 290,000 tested, 0.35% active; bead flow cytometry, Alexa488-MEK5 binding to MEKK2 mutant; in the data active = percent response above about 24%, passing the limit was not always enough
MEKK2wt confirm – raises or lowers MEK5 binding to wildtype human MEKK2, retest; shares compounds with MEKK3 PB1 HTS; bead flow cytometry, Alexa488-MEK5 binding to MEKK2 WT; actives lie on both sides; binding response (% of control), % at 10 µM; 5,900 tested, 2.4% active; AID 1892; in the data active = binding response below about 16% or above about 210%; inactive = in between
MEKK2mut confirm – signal of MEK5 binding to mutant human MEKK2, retest | shares compounds with MEKK3 PB1 HTS | 5,900 tested, 2% active | bead flow cytometry, Alexa488-MEK5 binding to MEKK2 mutant | percent response, % at 10 µM; in the data active = percent response mostly above about 71%, no sharp cut-off; inactive = mostly below about 38%;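 also: higher means compound restores mutant binding toward wildtype level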
MEKK3 confirm – confirmation of inhibitors of MEK5 binding to human MEKK3; binding response (% of control), % at 10 µM; shares compounds with MEKK3 PB1 HTS; 5,900 tested, 1.8% active; bead flow cytometry, Alexa488-MEK5 binding to MEKK3; active compounds read low;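 active = binding response below 72% of control, or above a set upper limit, though filed actives all read lower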;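 also: 100% = DMSO only wells and 0% = binding blocked by excess unlabeled MEK5; lower values mean stronger disruption of MEK5 binding to MEKK3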
* hit, by the source's call; x = no result shown; [ ] = remark or other dose.

SMILES | Arr AP2 block | MEKK3 PB1 HTS | MEKK2wt PB1 HTS | MEKK2mut PB1 HTS | MEKK2wt confirm | MEKK2mut confirm | MEKK3 confirm
O=C(Nc1nc2ccccc2[nH]1)c1ccccc1 | -4 | 13*[inhibitor] | 21*[inhibitor] | -23 | 103 | 1 | 102
Cc1cc(C(=O)c2ccc(Cl)cc2)c(NC(=O)CCl)s1 | 1 | 135* | 108 | 1 | 101 | 3 | 103
Cc1ccc(NC(=O)N(Cc2cccs2)Cc2cc3cc4c(cc3[nH]c2=O)OCO4)cc1 | x | 130* | 104 | 0 | 91 | -8 | 96
CN1CCN(Cc2nc3ccccc3c(=O)n2Cc2nc(-c3ccc4ccccc4c3)cs2)CC1 | -4 | 108 | 195* | 51* | 153 | 25 | 104
CC(=O)c1c(C)[nH]c(C(=O)COC(=O)CCSc2ccccc2)c1C | 13 | 155* | 113 | 1 | 94 | -6 | 102
O=C(Cc1ccc(F)cc1)N/N=C/c1ccncc1 | -8 | 105 | 103 | -1 | x | x | x
O=C(NC(=S)Nc1cccnc1Cl)c1ccc(F)cc1 | 6 | 104 | 104 | -2 | x | x | x
C=CCc1cccc2cc(C(=O)Nc3ccc(F)cc3)c(=O)oc12 | -1 | 107 | 108 | 3 | x | x | x
CCOc1ccc(CC(=O)N2CCN=C2SCc2ccc([N+](=O)[O-])cc2)cc1 | 19 | 106 | 102 | 0 | x | x | x
Cc1n[nH]c(=S)n1-c1cccc(Cl)c1 | -18 | 74*[inhibitor] | 101 | -2 | 107 | 2 | 107
O=C(CCC1CCCN(C(=O)c2ccc3[nH]ccc3c2)C1)N1CCN(c2ccccn2)CC1 (configuration not stated) | -9 | 102 | 96 | -7 | x | x | x
Cc1ccc(-n2nc3c(=O)n(C(C)C(=O)NCCC4=CCCCC4)nc(C)c3c2C)cc1 (configuration not stated) | -3 | 101 | 99 | 6 | x | x | x
Cc1ccccc1NC(=O)Cn1nnc(S(=O)(=O)c2ccc(C(C)(C)C)cc2)c1N | 1 | 106 | 93 | -3 | x | x | x
COc1cccc(C(C)NC(=O)Nc2ccccc2Cl)c1 (configuration not stated) | 2 | 101 | 97 | 0 | x | x | x
Cc1ccc(S(=O)(=O)N2CCC(C(=O)NCCCN3CCCCCC3)CC2)cc1 | -2 | 102 | 160* | 25 | 179 | 48 | 111
CCN(C(=O)COC(=O)c1cc(=O)[nH]c2ccccc12)C1CCS(=O)(=O)C1 (configuration not stated) | -7 | 37*[inhibitor] | 37*[inhibitor] | -14 | 98 | 3 | 101
COc1ccc(-c2csc(COC(=O)C(C)(C)C)n2)cc1 | 1 | 95 | 99 | -2 | x | x | x
CCOC(=O)/C(C#N)=C/c1ccc(OCC(=O)Nc2ccc(C)c(C)c2)c(OC)c1 | 7 | 96 | 94 | -1 | x | x | x
C=CCN1N=C(c2ccc(NC(=O)c3ccccc3)cc2)CSC1=O | -4 | 90 | 90 | -9 | x | x | x
CCOc1cccc2sc(N(CCN(C)C)C(=O)c3ccc(Br)s3)nc12 | -19 | 90 | 105 | -1 | x | x | x
Cc1ccc(CN(Cc2cc3cccc(C)c3[nH]c2=O)C(=O)N(C)C)cc1 | 22 | 102 | 97 | -4 | x | x | x
CCN(C[C@H]1N[C@@](CC)(C(=O)OC)[C@H]2C(=O)N(C)C(=O)[C@@H]12)C(=O)c1ccc(C(C)(C)C)cc1 | -15 | x | x | x | x | x | x
N/C(=N\N=C/c1ccc(F)cc1)N/N=C\c1ccc(F)cc1 | -10 | 110 | 159* | 31* | 162 | 38 | 108
Cc1cccc(OCC(=O)N/N=C/c2ccccc2C(=O)O)c1 | 37 | 132* | 114 | 1 | 104 | -1 | 103
CCOC(=O)Cn1cc(C(=O)C2CC2)c2ccccc21 | -4 | 2.0*[inhibitor] | 2.0*[inhibitor] | -16 | 106 | 2 | 101
SMILES | Arr AP2 block | MEKK3 PB1 HTS | MEKK2wt PB1 HTS | MEKK2mut PB1 HTS | MEKK2wt confirm | MEKK2mut confirm | MEKK3 confirm
COC(=O)C(=N/Nc1ccccc1C(=O)OC)/C(C)=N/O | 17 | 101 | 93 | -5 | x | x | x
Cc1noc(/C=C/c2cccs2)c1S(=O)(=O)N1CCC(C(=O)NCCCN2CCC(C)CC2)CC1 | 7 | 106 | 186* | 57* | 115 | 7 | 103
CCOc1cc(S(=O)(=O)n2cnc(C)c2)ccc1Cl | -10 | 148* | 123 | 2 | 93 | -2 | 101
COc1ccc2[nH]cc(CCNC(C)=O)c2c1 | 7 | 108 | 106 | 44* | 100 | -1 | 102
CCn1c(-c2cc(-c3ccccc3OC)nc3ccccc23)n[nH]c1=S | -7 | 134* | 110 | 1 | 102 | 9 | 106
CCN(C(=O)CSc1ccc2ccccc2n1)C1CCCCC1 | 14 | x | x | x | x | x | x
COc1cccc2c1NC(C(=O)O)C1CC=CC21 (configuration not stated) | 8 | 79 | 29*[inhibitor] | -40 | 86 | -9 | 84
CC1CCN(C(=O)COC(=O)CCc2c[nH]c3ccccc23)CC1 | 36 | 50*[inhibitor] | 65 | -14 | 106 | 5 | 106
CCC(/C=C1\Sc2ccc(OC)cc2N1CC)=C\c1sc2ccc(OC)cc2[n+]1CCCS(=O)(=O)[O-] | 12 | 56*[inhibitor] | 6.0*[inhibitor] | -45 | 17*[inhibitor] | -32 | 64*
CCOC(=O)c1c(-c2ccccc2)oc2ccc(OCC(=O)NNC(=O)CCC(=O)O)cc12 | -4 | 5.0*[inhibitor] | 9.0*[inhibitor] | -49 | 94 | -3 | 94
O=C(CN1C(=O)C(=O)c2ccccc21)NC1CCCCC1 | 7 | 48*[inhibitor] | 98 | 0 | 101 | 5 | 100
O=C(c1ccc(Cl)cc1)N1CCN(S(=O)(=O)/C=C/c2ccccc2)CC1 | 2 | x | x | x | x | x | x
CCCn1nc(C(=O)OCC(=O)c2ccc3c(c2)NC(=O)CO3)c2ccccc2c1=O | -6 | 132* | 97 | 7 | 112 | 8 | 106
COc1c2c(c(CCC(=O)O)c3c1C=CC(C)(C)O3)OC(C)(C)C=C2 | 0 | x | x | x | x | x | x
CC(C)(C)C(=O)NC1CCN(S(=O)(=O)c2ccc(C(F)(F)F)cc2)CC1 | 2 | 103 | 99 | -2 | x | x | x
O=C(O)/C=C/C(=O)Nc1ccc(OC(F)F)cc1 | -20 | 107 | 109 | 3 | x | x | x
O=C(COC(=O)/C=C/c1cccs1)Nc1ccc2ccccc2c1 | 10 | 100 | 97 | -1 | x | x | x
O=C(O)/C=C/c1ccc([N+](=O)[O-])o1 | 10 | 130* | 115 | -55 | 101 | -5 | 102
CC1=C(C(=O)OC2CCCC2)C(c2coc3ccccc3c2=O)C2=C(CCCC2=O)N1 (configuration not stated) | -19 | 133* | 117 | 0 | 113 | -3 | 87
COCCn1c(SCC(=O)Nc2ccc(C)cc2)nc2c(oc3ccccc32)c1=O | -3 | 113 | 101 | 0 | x | x | x
O=C(/C=C/Nc1ccc(Oc2ccccc2)cc1)c1ccco1 | 7 | 98 | 95 | -3 | x | x | x
